Results taken from ChEMBL document CHEMBL1124369, “Pyrido[3,4-e]-1,2,4-triazines and related heterocycles as potential antifungal agents” (1989).
≈ marks a conversion by molar mass, not a printed value.

What was measured:
Trichophyton rubrum [1] = experiment: Antifungal activity against Trichophyton rubrum; Range is 1-2; type: functional
Procedure, shortened: (§1)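 Agar dilution MIC. Twofold serial drug dilutions in yeast nitrogen base medium with 1% dextrose, 0.15% asparagine and 1.5% agar. Agar surfaces inoculated using a Steers multiple inocula replicator, then incubated at 35 °C for 24-48 h. MIC was recorded as the lowest concentration inhibiting visible growth. Amphotericin B, miconazole and nystatin served as controls.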

Mucor fragilis = experiment: Antifungal activity against Mucor fragilis; type: functional; procedure, shortened: as §1
Aspergillus niger [2] = experiment: Antifungal activity against Aspergillus niger; Range is 16-32; type: functional; procedure, shortened: as §1
Candida albicans [3] = experiment: Antifungal activity against Candida albicans; Range is 8-16; type: functional; procedure, shortened: as §1
Diutina rugosa = experiment: Antifungal activity against Candida rugosa; type: functional; procedure, shortened: as §1
Kluyveromyces marxianus [4] = experiment: Antifungal activity against Candida pseudotropicalis; type: functional; procedure, shortened: as §1
Candida albicans [5] = experiment: Antifungal activity against Candida stellatoidea; type: functional; procedure, shortened: as §1
Candida tropicalis [6] = experiment: Antifungal activity against Candida tropicalis; Range is 8-16; type: functional; procedure, shortened: as §1
Trichophyton benhamiae [7] = experiment: Antifungal activity against Trichophyton mentagrophytes; Range is 2-4; type: functional, trychophyton mentagrophytes; procedure, shortened: as §1
Candida parapsilosis = experiment: Antifungal activity against Candida parapsilosis; type: functional; settings: Lodderomyces parapsilosis; procedure, shortened: as §1
Aspergillus niger [8] = experiment: Antifungal activity against Aspergillus niger; Range is 8-16; type: functional; procedure, shortened: as §1
Candida tropicalis [9] = experiment: Antifungal activity against Candida tropicalis; type: functional; procedure, shortened: as §1
Trichophyton rubrum [10] = experiment: Antifungal activity against Trichophyton rubrum; Range is 4-8; type: functional; procedure, shortened: as §1
Trichophyton benhamiae [11] = experiment: Antifungal activity against Trichophyton mentagrophytes; type: functional, trychophyton mentagrophytes; procedure, shortened: as §1
Trichophyton benhamiae [12] = experiment: Antifungal activity against Trichophyton mentagrophytes; Range is 32-64; type: functional, trychophyton mentagrophytes; procedure, shortened: as §1
Aspergillus niger [13] = experiment: Antifungal activity against Aspergillus niger; type: functional; procedure, shortened: as §1
Candida albicans [14] = experiment: Antifungal activity against Candida albicans; type: functional; procedure, shortened: as §1
Trichophyton rubrum [15] = experiment: Antifungal activity against Trichophyton rubrum; Range is 16-32; type: functional; procedure, shortened: as §1
Trichophyton rubrum [16] = experiment: Antifungal activity against Trichophyton rubrum; Range is 2-4; type: functional; procedure, shortened: as §1
Kluyveromyces marxianus [17] = experiment: Antifungal activity against Candida pseudotropicalis; Range is 32-64; type: functional; procedure, shortened: as §1
Aspergillus niger [18] = experiment: Antifungal activity against Aspergillus niger; Range is 32-128; type: functional; procedure, shortened: as §1
Trichophyton benhamiae [19] = experiment: Antifungal activity against Trichophyton mentagrophytes; Range is 8-32; type: functional, trychophyton mentagrophytes; procedure, shortened: as §1
Kluyveromyces marxianus [20] = experiment: Antifungal activity against Candida pseudotropicalis; Range is 8-16; type: functional; procedure, shortened: as §1
Trichophyton rubrum [21] = experiment: Antifungal activity against Trichophyton rubrum; Range is 8-16; type: functional
Candida tropicalis [22] = experiment: Antifungal activity against Candida tropicalis; Range is 16-32; type: functional; procedure, shortened: as §1
Trichophyton benhamiae [23] = experiment: Antifungal activity against Trichophyton mentagrophytes; Range is 8-16; type: functional, trychophyton mentagrophytes; procedure, shortened: as §1
Aspergillus niger [24] = experiment: Antifungal activity against Aspergillus niger; Range is 32-64; type: functional; procedure, shortened: as §1
Candida tropicalis [25] = experiment: Antifungal activity against Candida tropicalis; Range is 4-8; type: functional; procedure, shortened: as §1
Kluyveromyces marxianus [26] = experiment: Antifungal activity against Candida pseudotropicalis; Range is 2-4; type: functional; procedure, shortened: as §1
Trichophyton benhamiae [27] = experiment: Antifungal activity against Trichophyton mentagrophytes; Range is 32-128; type: functional, trychophyton mentagrophytes; procedure, shortened: as §1
Aspergillus niger [28] = experiment: Antifungal activity against Aspergillus niger; Range is 64-128; type: functional; procedure, shortened: as §1
Candida albicans [29] = experiment: Antifungal activity against Candida albicans; Range is 32-64; type: functional; procedure, shortened: as §1
Trichophyton rubrum [30] = experiment: Antifungal activity against Trichophyton rubrum; Range is 64-128; type: functional
Trichophyton rubrum [31] = experiment: Antifungal activity against Trichophyton rubrum; Range is 32-64; type: functional; procedure, shortened: as §1
Kluyveromyces marxianus [32] = experiment: Antifungal activity against Candida pseudotropicalis; Range is 64-128; type: functional; procedure, shortened: as §1
Trichophyton rubrum [33] = experiment: Antifungal activity against Trichophyton rubrum; type: functional; procedure, shortened: as §1
Candida tropicalis [34] = experiment: Antifungal activity against Candida tropicalis; Range is 4-16; type: functional; procedure, shortened: as §1

Row | SMILES | MIC (Mucor fragilis) [µg/mL] | MIC (Diutina rugosa) [µg/mL] | MIC (Kluyveromyces marxianus [4]) [µg/mL] | MIC (Candida albicans [5]) [µg/mL] | MIC (Candida parapsilosis) [µg/mL] | MIC (Candida tropicalis [9]) [µg/mL] | MIC (Trichophyton benhamiae [11]) [µg/mL] | MIC (Candida albicans [14]) [µg/mL] | further results
1 | c1cc2nncnc2cn1 | 8 (≈ 60.5 µM) | 8 (≈ 60.5 µM) | 4 (≈ 30.3 µM) | 8 (≈ 60.5 µM) | 16 (≈ 121 µM) | – | – | – | MIC (Trichophyton rubrum [1]): 1 µg/mL (≈ 7.57 µM); MIC (Aspergillus niger [2]): 16 µg/mL (≈ 121 µM); MIC (Candida albicans [3]): 8 µg/mL (≈ 60.5 µM); MIC (Candida tropicalis [6]): 8 µg/mL (≈ 60.5 µM); MIC (Trichophyton benhamiae [7]): 2 µg/mL (≈ 15.1 µM)
2 | c1ccc2c(c1)ncc1ncnnc12 [STRINOLINE] | – | – | 8 (≈ 43.9 µM) | – | 16 (≈ 87.8 µM) | 16 (≈ 87.8 µM) | 4 (≈ 22 µM) | – | MIC (Aspergillus niger [8]): 8 µg/mL (≈ 43.9 µM); MIC (Candida albicans [3]): 8 µg/mL (≈ 43.9 µM); MIC (Trichophyton rubrum [10]): 4 µg/mL (≈ 22 µM)
3 | CC(C)(C)c1nnc2ccncc2n1 | – | – | 64 (≈ 340 µM) | – | 64 (≈ 340 µM) | 64 (≈ 340 µM) | – | 64 (≈ 340 µM) | MIC (Trichophyton benhamiae [12]): 32 µg/mL (≈ 170 µM); MIC (Aspergillus niger [13]): 64 µg/mL (≈ 340 µM); MIC (Trichophyton rubrum [15]): 16 µg/mL (≈ 85 µM)
4 | c1ccc(-c2nnc3ccncc3n2)nc1 | 64 (≈ 306 µM) | 64 (≈ 306 µM) | – | 16 (≈ 76.5 µM) | 64 (≈ 306 µM) | 64 (≈ 306 µM) | 32 (≈ 153 µM) | 64 (≈ 306 µM) | MIC (Trichophyton rubrum [16]): 2 µg/mL (≈ 9.56 µM); MIC (Aspergillus niger [13]): 32 µg/mL (≈ 153 µM); MIC (Kluyveromyces marxianus [17]): 32 µg/mL (≈ 153 µM)
5 | Cc1cc2nnc(C)nc2c(C)n1 | 16 (≈ 91.8 µM) | 64 (≈ 367 µM) | – | 64 (≈ 367 µM) | – | 32 (≈ 184 µM) | – | 8 (≈ 45.9 µM) | MIC (Aspergillus niger [18]): 32 µg/mL (≈ 184 µM); MIC (Trichophyton benhamiae [19]): 8 µg/mL (≈ 45.9 µM); MIC (Kluyveromyces marxianus [20]): 8 µg/mL (≈ 45.9 µM); MIC (Trichophyton rubrum [15]): 16 µg/mL (≈ 91.8 µM)
6 | Cc1nccc2nnc(-c3ccncc3)nc12 | – | – | – | – | 32 (≈ 143 µM) | – | – | 16 (≈ 71.7 µM) | MIC (Kluyveromyces marxianus [20]): 8 µg/mL (≈ 35.8 µM); MIC (Trichophyton rubrum [21]): 8 µg/mL (≈ 35.8 µM); MIC (Candida tropicalis [22]): 16 µg/mL (≈ 71.7 µM); MIC (Trichophyton benhamiae [23]): 8 µg/mL (≈ 35.8 µM); MIC (Aspergillus niger [24]): 32 µg/mL (≈ 143 µM)
7 | CN(C)c1ccc(-c2nnc3ccncc3n2)cc1 | – | – | 32 (≈ 127 µM) | – | 64 (≈ 255 µM) | 64 (≈ 255 µM) | 8 (≈ 31.8 µM) | 64 (≈ 255 µM) | MIC (Trichophyton rubrum [16]): 2 µg/mL (≈ 7.96 µM); MIC (Aspergillus niger [18]): 32 µg/mL (≈ 127 µM)
8 | c1cc(-c2nnc3ccncc3n2)ccn1 | 32 (≈ 153 µM) | 32 (≈ 153 µM) | – | 32 (≈ 153 µM) | 8 (≈ 38.2 µM) | – | 4 (≈ 19.1 µM) | 8 (≈ 38.2 µM) | MIC (Trichophyton rubrum [16]): 2 µg/mL (≈ 9.56 µM); MIC (Candida tropicalis [25]): 4 µg/mL (≈ 19.1 µM); MIC (Aspergillus niger [8]): 8 µg/mL (≈ 38.2 µM); MIC (Kluyveromyces marxianus [26]): 2 µg/mL (≈ 9.56 µM)
9 | Cc1cc2nnc(-c3ccncc3)nc2c(C)n1 | > 128 | 32 (≈ 135 µM) | 32 (≈ 135 µM) | 32 (≈ 135 µM) | – | 128 (≈ 539 µM) | – | – | MIC (Trichophyton benhamiae [27]): 32 µg/mL (≈ 135 µM); MIC (Aspergillus niger [28]): 64 µg/mL (≈ 270 µM); MIC (Candida albicans [29]): 32 µg/mL (≈ 135 µM); MIC (Trichophyton rubrum [30]): 64 µg/mL (≈ 270 µM)
10 | Cc1nnc2c(N)c(C)nc(C)c2n1 | – | – | – | – | 128 (≈ 676 µM) | 128 (≈ 676 µM) | – | 128 (≈ 676 µM) | MIC (Trichophyton benhamiae [12]): 32 µg/mL (≈ 169 µM); MIC (Aspergillus niger [13]): 128 µg/mL (≈ 676 µM); MIC (Trichophyton rubrum [31]): 32 µg/mL (≈ 169 µM); MIC (Kluyveromyces marxianus [32]): 64 µg/mL (≈ 338 µM)
11 | c1ccc2c(c1)ncc1nc(-c3ccncc3)nnc12 | – | – | – | – | 128 (≈ 494 µM) | 128 (≈ 494 µM) | 64 (≈ 247 µM) | 128 (≈ 494 µM) | MIC (Trichophyton rubrum [33]): 64 µg/mL (≈ 247 µM); MIC (Aspergillus niger [28]): 64 µg/mL (≈ 247 µM); MIC (Kluyveromyces marxianus [26]): 2 µg/mL (≈ 7.71 µM)
12 | c1cncc(-c2nnc3ccncc3n2)c1 | > 128 | 16 (≈ 76.5 µM) | 4 (≈ 19.1 µM) | 32 (≈ 153 µM) | 16 (≈ 76.5 µM) | – | 4 (≈ 19.1 µM) | – | MIC (Candida tropicalis [34]): 4 µg/mL (≈ 19.1 µM); MIC (Trichophyton rubrum [1]): 1 µg/mL (≈ 4.78 µM); MIC (Aspergillus niger [2]): 16 µg/mL (≈ 76.5 µM); MIC (Candida albicans [3]): 8 µg/mL (≈ 38.2 µM)
